In brackets after ≈: the same amount, converted by molar mass.
System: Staphylococcus aureus
Assay: Antibacterial activity against methicillin resistant Staphylococcus aureus FPR3757 assessed as inhibition of bacterial growth incubated for 24 hrs by CLSI based method
Type: functional
Conditions: read-out: MIC100
How it was run: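 It was mixed 1:1 with twofold serial compound dilutions and incubated stationary at 37 °C for 24 h. MIC was the lowest concentration giving complete inhibition of observable growth, with an oxacillin control.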

SMILES	MIC [µg/mL]
FC(F)(F)c1ccc2c(Oc3cccc(Cl)c3)cc(C(F)(F)F)nc2c1	> 32
FC(F)(F)c1ccc2c(Nc3ccc(N4CCOCC4)cc3)cc(C(F)(F)F)nc2c1	> 16
FC(F)(F)Oc1ccc2c(Nc3ccc(C(F)(F)F)cn3)cc(C(F)(F)F)nc2c1	1 (≈ 2.27 µM)
Oc1cc(C(F)(F)F)nc2c(C(F)(F)F)cccc12	2 (≈ 7.11 µM)
Fc1ccc(Nc2nc(C(F)(F)F)nc3nc(C(F)(F)F)ccc23)cc1F	32 (≈ 81.2 µM)
O=c1cc(C(F)(F)F)[nH]c2cc(C(F)(F)F)cc(Nc3ccc(C(F)(F)F)nn3)c12	1 (≈ 2.26 µM)
Cn1cc(Nc2cc(C(F)(F)F)nc3cc(C(F)(F)F)ccc23)ccc1=O	> 32
FC(F)(F)c1ccc2c(N3CCc4cccnc43)cc(C(F)(F)F)nc2c1	> 32
Fc1ccc(Nc2cnnc3cc(C(F)(F)F)ccc23)cc1F	> 32
FC(F)(F)c1ccc2c(Nc3cccc(I)c3)cc(C(F)(F)F)nc2c1	0.25 (≈ 0.518 µM)
CSc1cccc(Nc2cc(C(F)(F)F)nc3cc(C(F)(F)F)ccc23)c1	0.25 (≈ 0.621 µM)
O=C1Cc2cc(Nc3cc(C(F)(F)F)nc4cc(C(F)(F)F)ccc34)ccc2N1	> 32
